Where two headings read alike, the source gives them in different places. Where a SMILES comes first, the peptide text is derived from it.
Assays:
Type in all cases: biochemical
caspase-3 (Casp3) = target: T1, caspase-3 (Casp3) (Homo sapiens, UniProt P42574); assay: Fluorometric enzyme inhibition assay, Casp3; conditions: SEM
T1 sequence (P42574 29-175 limits assumed): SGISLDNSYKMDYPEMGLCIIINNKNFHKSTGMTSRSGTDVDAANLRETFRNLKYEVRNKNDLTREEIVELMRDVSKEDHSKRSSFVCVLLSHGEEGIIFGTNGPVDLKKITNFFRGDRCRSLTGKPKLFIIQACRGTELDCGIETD
T1 sequence (P42574 176-277 limits assumed): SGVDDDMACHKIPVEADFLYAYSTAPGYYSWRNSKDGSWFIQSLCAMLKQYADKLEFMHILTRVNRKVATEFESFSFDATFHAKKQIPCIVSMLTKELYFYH
In short: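 Recombinant Casp3 produced in house, 2 nM/well, in 100 mM HEPES pH 7.0, 150 mM NaCl, 0.1% CHAPS, 1.5% sucrose, 10 mM DTT. Preincubated with DMSO-diluted test compound 5 min, 37 °C. AcDEVD-AFC (Km 7.6 μM) at 5 μM (384-well, duplicate) or 10 μM (96-well, triplicate). Fluorescence ex 400/em 505 nm at 37 °C, 40 min reading. Four-parameter IC50 converted to Ki via Cheng–Prusoff.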

[1] = target: T2, circularly permutated caspase-2 (cpCasp2) (Homo sapiens, UniProt P42575); assay: Fluorometric enzyme inhibition assay, cpCasp2
T2 sequence (P42575 1-452): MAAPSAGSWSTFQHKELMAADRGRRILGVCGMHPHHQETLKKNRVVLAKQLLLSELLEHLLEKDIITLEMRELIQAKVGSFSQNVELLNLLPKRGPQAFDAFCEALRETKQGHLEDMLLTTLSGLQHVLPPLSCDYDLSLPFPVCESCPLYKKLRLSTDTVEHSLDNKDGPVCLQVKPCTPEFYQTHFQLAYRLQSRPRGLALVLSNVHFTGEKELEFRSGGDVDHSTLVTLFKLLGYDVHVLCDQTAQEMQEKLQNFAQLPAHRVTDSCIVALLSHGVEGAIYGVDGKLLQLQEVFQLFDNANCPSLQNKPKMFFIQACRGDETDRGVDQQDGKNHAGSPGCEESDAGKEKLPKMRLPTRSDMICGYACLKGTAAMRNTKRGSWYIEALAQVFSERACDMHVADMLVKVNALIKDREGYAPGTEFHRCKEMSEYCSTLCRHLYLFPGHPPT

caspase-2 (Casp2) = target: T3, caspase-2 (Casp2) (Homo sapiens, UniProt P42575); assay: Fluorometric enzyme inhibition assay, Casp2
T3 sequence (P42575 170-333 limits assumed): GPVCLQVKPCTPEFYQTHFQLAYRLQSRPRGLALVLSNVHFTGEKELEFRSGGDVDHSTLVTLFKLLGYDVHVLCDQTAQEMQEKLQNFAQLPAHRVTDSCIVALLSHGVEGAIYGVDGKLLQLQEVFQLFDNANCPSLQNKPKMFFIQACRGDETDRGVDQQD
T3 sequence (P42575 348-452 limits assumed): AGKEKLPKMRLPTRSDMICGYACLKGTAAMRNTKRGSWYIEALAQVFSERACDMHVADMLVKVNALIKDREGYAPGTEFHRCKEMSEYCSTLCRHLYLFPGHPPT
In short: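 In-house recombinant Casp2 in 100 mM MES pH 6.5, 150 mM NaCl, 0.1% CHAPS, 1.5% sucrose, 10 mM DTT. […] 384-well: 20 nM enzyme, 10 μM substrate, duplicate. 96-well: 5 nM, 25 μM, triplicate. AFC fluorescence (ex 400/em 505 nm) at 37 °C, 40 min point. Four-parameter IC50 fit, converted by Cheng–Prusoff.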

SMILES	Ki (caspase-3 (Casp3)) [nM]	Ki [1] [µM]	Ki ([1]; SEM) [µM]	Ki (caspase-2 (Casp2); SEM) [µM]	Ki (caspase-2 (Casp2)) [µM]
CC(=O)N[C@H](C(=O)N1CCC[C@H]1C(=O)N[C@H](C=O)CC(=O)O)C(C)C [compound 17, (S)-3-[(S)-1-(Acetyl-L-valyl)pyrrolidine-2-carboxamido]-4-oxobutanoic acid] (Ac-Val-Pro-Asp-aldehyde)	5750	> 100			
CC(=O)NCCCC[C@H](NC(=O)[C@@H](NC(=O)[C@@H](NC(C)=O)[C@@H](C)O)C(C)C)C(=O)N[C@H](C=O)CC(=O)O [compound 30, (4S,7S,10S,13S)-10-(4-Acetamidobutyl)-13-formyl-4-[(R)-1-hydroxyethyl]-7-isopropyl-2,5,8,11-tetraoxo-3,6,9,12-tetraazapentadecan-15-oic acid] (Ac-TVK(Ac)D-aldehyde)	224		20.9	20	
CC(=O)NCCCC[C@H](NC(=O)[C@@H](NC(C)=O)C(C)C)C(=O)N[C@H](C=O)CC(=O)O [compound 31, (S)-3-{(S)-6-Acetamido-2-[(S)-2-acetamido-3-methylbutanamido]hexanamido}-4-oxobutanoic acid] (Ac-Val-Lys(Ac)-Asp-aldehyde)	9550				> 100
CC(=O)N[C@H](C(=O)N[C@@H](CC(=O)O)C(=O)N[C@H](C(=O)N[C@@H](C)C(=O)N[C@H](C=O)CC(=O)O)[C@@H](C)O)[C@@H](C)O [compound 55, (4S,7S,10S,13S,16S)-7-(Carboxymethyl)-16-formyl-4,10-bis[(R)-1-hydroxyethyl]-13-methyl-2,5,8,11,14-pentaoxo-3,6,9,12,15-pentaazaoctadecan-18-oic acid] (Ac-TDTAD-aldehyde)	60.3		0.0646	0.0331	

Reference: publication PMC9616052 (Archiv der Pharmazie, 2022)
